Measured values as given in ChEMBL document CHEMBL1157805, “Virtual screening, selection and development of a benzindolone structural scaffold for inhibition of lumazine synthase” (Bioorg Med Chem, 2010).
Calls of active or inactive are those of the source. The rule behind the calls is not given here.

Columns and labels:
[1] = system: Mycobacterium tuberculosis; assay: Activity at Mycobacterium tuberculosis recombinant riboflavin synthase after 30 mins by fluorescence assay
Method in brief: (§1)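 Recombinant M. tuberculosis riboflavin synthase (1 μM) in 100 mM Tris-HCl pH 7.0, 100 mM NaCl, 5 mM DTT, 2% DMSO. 6,7-Dimethyl-8-ribityllumazine substrate was varied 3–60 μM and inhibitor 0–200 μM. Reactions were started with substrate. Riboflavin formation was monitored at 470 nm for 30 min at 27 °C. Velocity–substrate data for all inhibitor levels were fitted by nonlinear regression to alternative inhibition models.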

[2] = molecular target: 6,7-dimethyl-8-ribityllumazine synthase (Mycobacterium tuberculosis) (UniProt P9WHE9); assay: Mixed Inhibition of Mycobacterium tuberculosis recombinant lumazine synthase
Method in brief: (§2)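 Recombinant M. tuberculosis lumazine synthase (2 μM) in 100 mM Tris-HCl pH 7.0, 100 mM NaCl, 5 mM DTT, 2% DMSO. Dihydroxybutanone phosphate was fixed at 100 μM, pyrimidinedione substrate varied 3–100 μM, and inhibitor 0–200 μM. Reactions were started with the pyrimidinedione substrate. Lumazine formation was read at 408 nm for 30 min at 27 °C. Velocity–substrate data were fitted by nonlinear regression to alternative inhibition models.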

[3] = molecular target: 6,7-dimethyl-8-ribityllumazine synthase (Mycobacterium tuberculosis) (UniProt P9WHE9); assay: Uncompetitive inhibition of Mycobacterium tuberculosis recombinant lumazine synthase; method in brief: as §2
[4] = system: Mycobacterium tuberculosis; assay: Uncompetitive inhibition of Mycobacterium tuberculosis recombinant riboflavin synthase; method in brief: as §1

Chain of 6,7-dimethyl-8-ribityllumazine synthase (Mycobacterium tuberculosis) (P9WHE9 whole entry): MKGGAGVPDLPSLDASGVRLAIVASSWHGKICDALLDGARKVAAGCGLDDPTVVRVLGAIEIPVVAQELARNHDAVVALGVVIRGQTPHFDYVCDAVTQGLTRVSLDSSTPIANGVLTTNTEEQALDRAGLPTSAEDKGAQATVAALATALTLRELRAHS

Question: `O=C1Nc2ccc(S(=O)(=O)NCCOP(=O)(O)O)c3cccc1c23` was tested. Which kcat [1] did it give?
Answer: 0.005 s⁻¹

Question: Which inhibition [2] does the source give for `O=C1Nc2ccc(S(=O)(=O)NCCCCC(F)(F)P(=O)(O)O)c3cccc1c23` here?
Answer: Active

Question: With `O=C1Nc2ccc(S(=O)(=O)NCCCCCCOP(=O)(O)O)c3cccc1c23` as the compound, how does the kcat [1] read?
Answer: 0.00933 s⁻¹

Question: What about the inhibition [3] of the same compound?
Answer: Active

Question: And the inhibition [4]?
Answer: Active

Question: How did the kcat [1] turn out when `O=C1Nc2ccc(S(=O)(=O)NCCCOP(=O)(O)O)c3cccc1c23` was run?
Answer: 0.00467 s⁻¹

Question: And the inhibition [2]?
Answer: Active

Question: `CCOC(=O)C(=O)Nc1c(Cl)[nH]c(=O)[nH]c1=O` was tested. Which kcat [1] did it give?
Answer: 0.00567 s⁻¹

Question: And the inhibition [2]?
Answer: Active

Question: And the inhibition [4]?
Answer: Active

Question: With `O=C1Nc2ccc(S(=O)(=O)NCCCCOP(=O)(O)O)c3cccc1c23` as the compound, how does the kcat [1] read?
Answer: 0.00483 s⁻¹

Question: And the inhibition [2]?
Answer: Active

Question: Which results are given for `O=C1Nc2ccc(S(=O)(=O)NCCCCCOP(=O)(O)O)c3cccc1c23`?
Answer: kcat [1]: 0.00933 s⁻¹; inhibition [3]: Active; inhibition [4]: Active
